Key:
[1] = Selectivity ratio for binding affinity towards alpha2 and alpha-1 adrenoceptors
Outline: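 Ratio of α2 Ki ([³H]clonidine binding) to α1 Ki ([³H]prazosin binding), both measured in rat cortical membrane competition assays.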

[2] = biological target: T1, Alpha-1B adrenergic receptor (Rattus norvegicus, UniProt P15823); test: Displacement of [3H]prazosin from Alpha-1B adrenergic receptor of rat liver membrane
T1 sequence (P15823 whole entry): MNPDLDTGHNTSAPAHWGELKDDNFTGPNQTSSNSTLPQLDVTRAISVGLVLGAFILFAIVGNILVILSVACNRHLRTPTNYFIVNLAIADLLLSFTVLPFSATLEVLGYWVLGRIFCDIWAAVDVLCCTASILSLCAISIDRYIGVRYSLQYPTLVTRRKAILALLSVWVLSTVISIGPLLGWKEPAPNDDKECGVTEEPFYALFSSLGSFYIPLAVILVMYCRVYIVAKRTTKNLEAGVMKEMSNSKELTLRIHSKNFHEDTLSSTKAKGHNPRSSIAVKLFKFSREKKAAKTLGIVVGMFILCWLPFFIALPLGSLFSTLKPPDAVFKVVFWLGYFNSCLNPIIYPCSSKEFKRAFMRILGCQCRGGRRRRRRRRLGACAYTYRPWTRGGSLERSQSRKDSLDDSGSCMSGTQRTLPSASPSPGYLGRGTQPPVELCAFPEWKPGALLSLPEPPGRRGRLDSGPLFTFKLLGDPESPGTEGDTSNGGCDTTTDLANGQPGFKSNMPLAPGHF
Outline: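 Triplicate competition binding against 0.2-0.25 nM [³H]prazosin in Tris buffer pH 7.4, 30 min at room temperature. Competitor range 0.1-200 nM. Nonspecific binding defined with 10 µM phentolamine. Reaction stopped by GF/B filtration with two cold Tris washes. Membrane protein 300-400 µg per assay. Ki calculated from the data; mean ± SEM of 3-6 experiments.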

[3] = biological target: T2, Adrenergic receptor alpha-2 (Rattus norvegicus, UniProt P22086+P19328+P22909); test: Displacement of clonidine from Alpha-2 adrenergic receptor of rat cortical membranes; format: cell membranes, Membrane
T2 sequence (P22086 whole entry): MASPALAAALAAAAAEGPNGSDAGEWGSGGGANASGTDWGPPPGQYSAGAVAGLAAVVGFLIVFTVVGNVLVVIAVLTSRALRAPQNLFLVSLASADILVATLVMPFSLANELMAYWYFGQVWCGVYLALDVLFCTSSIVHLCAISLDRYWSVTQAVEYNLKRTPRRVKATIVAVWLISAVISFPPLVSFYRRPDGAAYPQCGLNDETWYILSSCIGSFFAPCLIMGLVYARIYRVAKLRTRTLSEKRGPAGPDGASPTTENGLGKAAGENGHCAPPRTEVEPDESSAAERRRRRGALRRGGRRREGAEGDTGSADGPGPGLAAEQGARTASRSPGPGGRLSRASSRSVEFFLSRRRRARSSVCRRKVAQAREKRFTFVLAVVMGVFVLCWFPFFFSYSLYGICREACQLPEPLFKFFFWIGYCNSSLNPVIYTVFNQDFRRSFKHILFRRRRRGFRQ
T2 sequence (P19328 whole entry): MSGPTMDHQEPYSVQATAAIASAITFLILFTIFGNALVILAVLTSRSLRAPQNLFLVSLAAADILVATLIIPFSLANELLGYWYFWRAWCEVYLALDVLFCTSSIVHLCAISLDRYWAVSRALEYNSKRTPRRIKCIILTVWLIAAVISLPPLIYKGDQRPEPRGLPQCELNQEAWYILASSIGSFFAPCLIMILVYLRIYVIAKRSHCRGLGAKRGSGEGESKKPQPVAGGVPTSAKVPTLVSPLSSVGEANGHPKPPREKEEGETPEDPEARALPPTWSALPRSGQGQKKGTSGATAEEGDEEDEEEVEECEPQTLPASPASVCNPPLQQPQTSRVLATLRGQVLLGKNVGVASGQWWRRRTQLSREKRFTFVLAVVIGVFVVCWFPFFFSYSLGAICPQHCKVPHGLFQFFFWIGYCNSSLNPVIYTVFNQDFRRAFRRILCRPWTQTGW
T2 sequence (P22909 whole entry): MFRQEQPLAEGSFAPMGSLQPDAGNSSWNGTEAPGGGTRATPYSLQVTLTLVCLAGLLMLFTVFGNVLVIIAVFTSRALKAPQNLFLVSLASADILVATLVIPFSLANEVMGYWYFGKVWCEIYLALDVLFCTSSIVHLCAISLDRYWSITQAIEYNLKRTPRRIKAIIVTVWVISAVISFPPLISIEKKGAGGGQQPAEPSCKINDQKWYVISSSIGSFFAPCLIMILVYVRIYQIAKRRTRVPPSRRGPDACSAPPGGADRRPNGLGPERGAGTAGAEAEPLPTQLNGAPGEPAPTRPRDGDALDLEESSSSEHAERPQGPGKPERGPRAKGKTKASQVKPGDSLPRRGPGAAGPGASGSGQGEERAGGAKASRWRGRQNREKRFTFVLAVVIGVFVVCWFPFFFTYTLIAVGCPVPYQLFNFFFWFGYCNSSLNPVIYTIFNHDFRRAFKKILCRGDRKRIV
Outline: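 α2 competition binding run in triplicate with 1 nM [³H]clonidine plus 10 mM MgCl₂ in Tris pH 7.4, 30 min at room temperature. Test compounds at 1-100 µM. Nonspecific binding defined with 10 µM clonidine. Membranes collected on GF/B filters and washed twice with cold Tris. Protein 300-400 µg per assay. Ki given as mean ± SEM of 3-6 experiments.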

## COc1ccccc1N1CCN(CC2CN=C3c4ccccc4N=C(SC)N32)CC1 (stereo unspecified)
[1]
  Ratio: 1080
[2]
  Ki: 3.9 nM
[3]
  Ki: 970 nM

## COc1ccccc1N1CCN(Cc2cn3c(O)nc4ccccc4c3n2)CC1
[1]
  Ratio: 1030

## COc1ccccc1N1CCN(Cc2cnc3c4ccccc4nc(O)n23)CC1
[1]
  Ratio: 1550

## COc1ccccc1N1CCN(C[C@H]2CN=C3c4ccccc4N=C(SC)N32)CC1
[1]
  Ratio: 3500
[2]
  Ki: 1.4 nM
[3]
  Ki: 3500 nM

## COc1ccccc1N1CCN(C[C@@H]2CN=C3c4ccccc4NC(=O)N32)CC1
[1]
  Ratio: > 384
[2]
  Ki: 123 nM
[3]
  Ki: > 10000 nM

## Oc1nc2ccccc2c2ncc(CN3CCN(c4ccccc4Cl)CC3)n12
[1]
  Ratio: 382

## COc1ccccc1N1CCN(C[C@@H]2CN=C3c4ccccc4N=C(SC)N32)CC1
[1]
  Ratio: 62.5
[2]
  Ki: 667 nM
[3]
  Ki: 9000 nM

## COc1ccccc1N1CCN(C[C@H]2CN=C3c4ccccc4NC(=O)N32)CC1
[1]
  Ratio: 1410
[2]
  Ki: 0.42 nM
[3]
  Ki: 183 nM

## COc1ccccc1N1CCN(CC2CN3C(=O)Nc4ccccc4C3=N2)CC1 (stereo unspecified)
[1]
  Ratio: 247
[2]
  Ki: 5.5 nM
[3]
  Ki: 230 nM

Reference: ChEMBL document CHEMBL1131058, “Studies on quinazolines and 1,2,4-benzothiadiazine 1,1-dioxides. 8.1, 2 synthesis and pharmacological evaluation of tricyclic fused quinazolines and 1,2,4-benzothiadiazine 1,1-dioxides as potential alpha1-adrenoceptor antagonists” (J Med Chem, 1998)
